The source of these data is PMC4878416 (Diabetes, 2016).

Data set [1] concerns p27KIP phosphorylation (S10). Nature of the data set: Western blot of p27KIP phosphorylation. It is filed as cell-based, rat. As to conditions: INS-1E cells, 24 or 48 h, 10 μmol/L harmine or 0.5 μmol/L 5-IT. In short, it runs like this:
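Cells were treated after overnight attachment and lysed in RIPA buffer. Western blots were probed for p27KIP S10 phosphorylation, with actin as loading control.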

The next data set deals with CLK4 (Homo sapiens, UniProt Q9HAZ1). Nature of the data set: Human kinome profiling, CLK4. The data set is classed as biochemical. In short, it runs like this: (§1)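 Human kinases profiled by commercial providers under their standard protocols; ATP within 15 μmol/L of the apparent KM for each enzyme.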
The target in the next data set is DYRK1B (Homo sapiens, UniProt Q9Y463). As to the kind of experiment: Human kinome profiling, DYRK1B. It is filed as biochemical. In short, it runs like this:
as §1

A further data set addresses T1, DYRK3 (Homo sapiens, UniProt O43781).
T1 sequence (O43781 1-588): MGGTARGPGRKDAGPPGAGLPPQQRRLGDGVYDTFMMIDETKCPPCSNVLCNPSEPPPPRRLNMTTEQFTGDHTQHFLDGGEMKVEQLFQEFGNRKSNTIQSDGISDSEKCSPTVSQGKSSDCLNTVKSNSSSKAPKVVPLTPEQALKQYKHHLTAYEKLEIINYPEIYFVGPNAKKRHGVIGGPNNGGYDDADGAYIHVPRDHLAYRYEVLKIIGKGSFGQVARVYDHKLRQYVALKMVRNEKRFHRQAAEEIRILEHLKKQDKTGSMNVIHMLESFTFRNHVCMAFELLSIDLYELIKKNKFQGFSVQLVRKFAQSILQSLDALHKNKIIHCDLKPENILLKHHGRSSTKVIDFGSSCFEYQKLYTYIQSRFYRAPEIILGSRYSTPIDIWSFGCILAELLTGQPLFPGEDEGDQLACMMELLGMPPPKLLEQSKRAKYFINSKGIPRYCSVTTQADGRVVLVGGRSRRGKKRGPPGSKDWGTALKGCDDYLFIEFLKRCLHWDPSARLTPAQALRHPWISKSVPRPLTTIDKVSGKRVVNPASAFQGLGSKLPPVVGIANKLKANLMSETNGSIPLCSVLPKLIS
Nature of the data set: Human kinome profiling, DYRK3. The data set is classed as biochemical. The method in brief:
as §1

The next data set deals with CLK2 (Homo sapiens, UniProt P49760). As to the kind of experiment: Human kinome profiling, CLK2. The data set is classed as biochemical. The method in brief: as §1
In data set [2] the test system is α-cells of human islet grafts. As to the kind of experiment: α-cell proliferation in human islets grafted under the mouse kidney capsule. The data set is classed as in vivo. The conditions noted are these: 0.25 mg/kg/BW i.p. twice a week for 3 weeks.
Data set [3] has as its system human β-cells. The data set is classed as in vivo. The conditions noted are these: 0.25 mg/kg/BW i.p. twice a week for 3 weeks, vs vehicle. The method in brief: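 NSG mice (male, 8–10 weeks old) were grafted with 1,000 IEQ of human islets under the kidney capsule. From 1 week post-graft they received test compound (0.25 mg/kg i.p., 50% DMSO) or vehicle twice weekly for 3 weeks, followed by BrdU 100 mg/kg i.p. for 3 days and sacrifice at 6 h. Graft sections were co-stained for insulin or PDX-1 with BrdU, Ki67 or pHH3. 1,000–2,000 β-cells were counted per animal; n = 3–4; mean ± SEM; unpaired t test.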

A further data set concerns the target T2, DYRK2 (Homo sapiens, UniProt Q92630).
T2 sequence (Q92630 1-601): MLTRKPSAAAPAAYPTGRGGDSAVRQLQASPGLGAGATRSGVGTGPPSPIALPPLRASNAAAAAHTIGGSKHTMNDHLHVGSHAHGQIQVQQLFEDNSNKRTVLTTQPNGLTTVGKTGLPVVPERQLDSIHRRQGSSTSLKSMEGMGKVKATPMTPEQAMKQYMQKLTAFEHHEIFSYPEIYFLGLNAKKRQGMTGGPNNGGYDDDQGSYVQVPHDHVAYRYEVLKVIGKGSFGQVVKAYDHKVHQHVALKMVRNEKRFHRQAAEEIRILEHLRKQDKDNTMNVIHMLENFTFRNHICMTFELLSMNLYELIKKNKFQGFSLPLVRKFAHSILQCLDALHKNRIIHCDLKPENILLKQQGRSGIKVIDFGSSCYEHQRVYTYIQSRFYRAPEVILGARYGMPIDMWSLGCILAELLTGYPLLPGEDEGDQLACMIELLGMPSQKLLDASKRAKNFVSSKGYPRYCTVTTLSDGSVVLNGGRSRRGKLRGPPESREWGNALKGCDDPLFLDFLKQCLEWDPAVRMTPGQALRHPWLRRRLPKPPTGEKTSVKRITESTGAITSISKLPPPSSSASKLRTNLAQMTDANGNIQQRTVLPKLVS
As to the kind of experiment: Human kinome profiling, DYRK2. It is filed as biochemical. In short, it runs like this:
as §1

The test system of data set [4] is human β-cells. As to the kind of experiment: EdU incorporation proliferation assay in dissociated human islet cells. The data set is classed as cell-based. The method in brief:
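Human islets dissociated in Accutase (5,000 IEQ/mL, 37°C, 20 min), resuspended in CMRL complete medium and seeded at ~30,000 (96-well) or ~15,000 (384-well) cells per well. EdU was present throughout the 6-day treatment, including FK506 cotreatment. Cells were fixed (3% PFA), permeabilised (0.2% Triton X-100) and stained for C-peptide and DAPI. EdU+ β-cells were scored by automated imaging and manually; 4 wells, 9 fields each; mean ± SD; two-tailed t test vs DMSO.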

The test system of data set [5] is liver, adipose, muscle and kidney tissue. As to the kind of experiment: Proliferation. As to conditions: 3-week treatment, 0.25 mg/kg/BW i.p. It is filed as in vivo, mouse. The method in brief:
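Male NSG mice (8–10 weeks old) carried human islet kidney-capsule grafts. From 1 week post-graft they received test compound i.p. at 0.25 mg/kg in 50% DMSO or vehicle, twice weekly for 3 weeks. BrdU was then given at 100 mg/kg i.p. for 3 days, and mice were killed 6 h after the last dose. BrdU+ nuclei were counted in liver and muscle (≥3,000 cells) and in visceral/subcutaneous adipose (1,000–2,000 cells).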

Data set [6] has as its system endogenous NSG pancreatic islets β-cells. As to the kind of experiment: β-cell proliferation in endogenous pancreatic islets of NSG mice. As to conditions: 0.25 mg/kg/BW i.p. twice a week for 3 weeks, vs nontreated or sham-operated mice. It is filed as in vivo, mouse. The method in brief: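 Pancreata came from human islet-grafted NSG mice dosed i.p. with test compound (0.25 mg/kg, 50% DMSO) or vehicle twice weekly for 3 weeks. Mice then received BrdU 100 mg/kg i.p. for 3 days and were killed 6 h after the final injection. Sections were stained for insulin, BrdU and DAPI, and BrdU+ β-cells were quantified; n = 4; mean ± SEM; unpaired t test.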

A further data set addresses CLK1 (Homo sapiens, UniProt P49759). Nature of the data set: Human kinome profiling, CLK1. It is filed as biochemical. In short, it runs like this:
as §1

Sequence of CLK1 (P49759 whole entry): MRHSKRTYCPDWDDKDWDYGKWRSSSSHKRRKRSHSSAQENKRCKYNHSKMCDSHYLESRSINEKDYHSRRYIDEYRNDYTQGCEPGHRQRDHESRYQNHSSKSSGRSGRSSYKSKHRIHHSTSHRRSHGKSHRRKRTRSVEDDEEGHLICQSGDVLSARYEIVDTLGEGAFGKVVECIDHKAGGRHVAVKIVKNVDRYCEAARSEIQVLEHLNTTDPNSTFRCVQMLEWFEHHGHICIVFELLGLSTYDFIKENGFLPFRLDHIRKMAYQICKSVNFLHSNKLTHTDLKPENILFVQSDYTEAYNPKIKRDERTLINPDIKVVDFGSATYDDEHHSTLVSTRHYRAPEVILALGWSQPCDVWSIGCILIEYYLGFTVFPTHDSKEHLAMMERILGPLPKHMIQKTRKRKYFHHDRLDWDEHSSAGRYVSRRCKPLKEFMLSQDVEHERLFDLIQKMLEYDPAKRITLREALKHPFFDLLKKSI
Sequence of CLK2 (P49760 whole entry): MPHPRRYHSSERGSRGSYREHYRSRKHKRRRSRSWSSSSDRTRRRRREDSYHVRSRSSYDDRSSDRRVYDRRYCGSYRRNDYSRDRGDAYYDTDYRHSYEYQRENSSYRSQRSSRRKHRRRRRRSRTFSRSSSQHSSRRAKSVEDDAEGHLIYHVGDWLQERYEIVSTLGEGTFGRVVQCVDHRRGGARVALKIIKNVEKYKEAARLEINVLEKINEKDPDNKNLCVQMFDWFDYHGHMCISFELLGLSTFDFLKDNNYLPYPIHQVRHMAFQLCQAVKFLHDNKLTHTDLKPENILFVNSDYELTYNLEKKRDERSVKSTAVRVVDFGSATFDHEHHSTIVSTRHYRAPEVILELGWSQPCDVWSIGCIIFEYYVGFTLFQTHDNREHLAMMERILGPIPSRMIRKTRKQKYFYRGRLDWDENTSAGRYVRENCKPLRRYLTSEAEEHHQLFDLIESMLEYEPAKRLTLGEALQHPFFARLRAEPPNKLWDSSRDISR
Sequence of CLK4 (Q9HAZ1 whole entry): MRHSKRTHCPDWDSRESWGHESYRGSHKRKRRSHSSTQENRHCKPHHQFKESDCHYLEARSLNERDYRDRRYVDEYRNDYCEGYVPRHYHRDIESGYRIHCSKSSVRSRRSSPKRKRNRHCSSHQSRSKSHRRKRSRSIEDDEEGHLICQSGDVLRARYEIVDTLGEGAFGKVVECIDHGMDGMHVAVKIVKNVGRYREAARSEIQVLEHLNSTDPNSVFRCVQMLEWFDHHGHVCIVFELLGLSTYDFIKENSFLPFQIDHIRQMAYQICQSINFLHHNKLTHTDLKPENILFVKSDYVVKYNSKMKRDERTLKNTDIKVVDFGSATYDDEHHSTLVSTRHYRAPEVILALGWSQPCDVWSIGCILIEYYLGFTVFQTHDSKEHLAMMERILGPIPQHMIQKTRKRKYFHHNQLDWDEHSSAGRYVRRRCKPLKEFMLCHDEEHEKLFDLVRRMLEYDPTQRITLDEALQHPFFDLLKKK
Sequence of DYRK1B (Q9Y463 whole entry): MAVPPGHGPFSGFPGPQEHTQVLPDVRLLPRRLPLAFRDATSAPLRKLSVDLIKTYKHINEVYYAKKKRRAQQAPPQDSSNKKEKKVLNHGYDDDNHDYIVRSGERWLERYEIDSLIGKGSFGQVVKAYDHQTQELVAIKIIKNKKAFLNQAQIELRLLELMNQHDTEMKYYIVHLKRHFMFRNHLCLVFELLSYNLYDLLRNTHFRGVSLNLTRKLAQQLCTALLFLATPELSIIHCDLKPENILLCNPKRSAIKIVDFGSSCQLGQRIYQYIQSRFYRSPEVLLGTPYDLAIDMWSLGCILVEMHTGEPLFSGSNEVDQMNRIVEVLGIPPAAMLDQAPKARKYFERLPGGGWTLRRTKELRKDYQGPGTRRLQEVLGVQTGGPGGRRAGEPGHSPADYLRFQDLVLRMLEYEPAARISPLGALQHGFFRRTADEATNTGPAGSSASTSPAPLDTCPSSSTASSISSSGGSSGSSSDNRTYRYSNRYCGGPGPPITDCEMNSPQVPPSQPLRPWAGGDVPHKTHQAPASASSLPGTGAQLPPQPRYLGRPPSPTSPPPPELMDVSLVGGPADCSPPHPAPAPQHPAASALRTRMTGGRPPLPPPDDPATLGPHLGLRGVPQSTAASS

For the molecule `Nc1ncnc2c1c(I)cn2[C@@H]1O[C@H](CO)[C@@H](O)[C@H]1O` [5-IT, 5-iodotubercidin], the p27KIP phosphorylation entry in data set [1] was “decrease”. In addition, the “remaining activity CLK4” value at CLK4 (100 nmol/L) is below 10%. The 50% inhibitory concentration (IC50) at CLK4 (read-out: IC50 CLK4, ATP within 15 μmol/L of apparent KM) stood at 14 nM; at DYRK1B (read-out: IC50 DYRK1B, ATP within 15 μmol/L of apparent KM), 10 nM; on DYRK3 (read-out: IC50 DYRK3, ATP within 15 μmol/L of apparent KM), 3 nM; at CLK2 (read-out: IC50 CLK2, ATP within 15 μmol/L of apparent KM), 10 nM; at DYRK2 (read-out: IC50 DYRK2, ATP within 15 μmol/L of apparent KM) it was 6 nM; on CLK1 (read-out: IC50 CLK1, ATP within 15 μmol/L of apparent KM) it was 36 nM. The “remaining activity DYRK1B” value at DYRK1B (100 nmol/L) was below 10%. Further, the “remaining activity DYRK3” value at DYRK3 (100 nmol/L) is reported as below 10%. Also, the “remaining activity CLK2” value at CLK2 (100 nmol/L) was below 10%. The “α-cell proliferation in human islet grafts, treated vs nontreated” value in [2] was “no significant alterations”. For the same molecule, the “increase in BrdU incorporation in β-cells of human islet grafts” value in the data set with human β-cells [3] (P < 0.01) was “approximately fivefold”. In addition, the “increase in Ki67 staining of β-cells of human islet grafts” value in the data set with human β-cells [3] (P < 0.05) is “approximately sixfold”. For the same molecule, the “increase in PDX1/BrdU double-positive cells in human islet grafts” value in the data set with human β-cells [3] (P < 0.05) is reported as “approximately fourfold”. Moreover, in the data set with human β-cells [3] (P < 0.05), the “increase in PDX1/Ki67 double-positive cells in human islet grafts” value is given as “approximately sixfold”. For the same molecule, the “increase in pHH3 immunostaining of β-cells of human islet grafts” value in the data set with human β-cells [3] (P < 0.05) is around 10 fold. The “remaining activity DYRK2” value at DYRK2 (100 nmol/L) is below 10%. For the same molecule, the “increase in β-cell proliferation in pair-matched islets” value in the data set with human β-cells [4] (6-day treatment, islets pair-matched to the WS-3 test) worked out at 20 fold. In addition, the “concentration of maximal effect on β-cell proliferation” value with human β-cells [4] (6 days of treatment) was 1 µmol/L. Further, the “increase in β-cell proliferation (EdU incorporation)” value in the data set with human β-cells [4] (6 days of treatment, dissociated human islet cells, maximal effect) is listed as 10- to 12 fold. For the same molecule, in [5], the “proliferation in liver, adipose, muscle and kidney tissue, treated vs control” value was “no significant differences”. The “increase in BrdU+ β-cells in endogenous NSG pancreatic islets” value in [6] is around 2.5 fold. For the same molecule, the “remaining activity CLK1” value on CLK1 (100 nmol/L) is given as below 10%.
